# Assay results taken from paper PMC12699372 (RSC Advances, 2025).
# Tests used:
# Assay type in all cases: cell-based
# HT-29 cells = assay: CCK-8 anti-proliferation assay, HT-29; details: Homo sapiens, HT-29, 72 h, read-out: IC50 HT-29, HT-29 cells, 72 h, CCK-8
# NCM-460 cells = assay: CCK-8 cytotoxicity, normal colon cell line NCM-460; details: Homo sapiens, NCM460, 72 h, read-out: IC50 NCM-460, normal human colon cell line NCM-460, 72 h, CCK-8
# Procedure, shortened: (§1)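 HCT-116 and HCT-15 were grown in McCoy's 5A, and NCM-460 in RPMI 1640, each with 10% FBS and 1% penicillin-streptomycin at 37 °C, 5% CO2. Cells were seeded at 4 × 10^3 per well overnight, then exposed to graded concentrations of test compound for 72 h. Medium was replaced with fresh medium containing 10% CCK-8; A450 was read after 1 h at 37 °C. […] At least three independent experiments.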
# HCT-116 cells = assay: CCK-8 anti-proliferation assay, HCT-116; details: Homo sapiens, HCT-116, 72 h, read-out: IC50 HCT-116, HCT-116 cells, 72 h, CCK-8
# Procedure, shortened: as §1
# HCT-15 cells = assay: CCK-8 anti-proliferation assay, HCT-15; details: Homo sapiens, HCT-15, 72 h, read-out: IC50 HCT-15, HCT-15 cells, 72 h, CCK-8
# Procedure, shortened: as §1
SMILES,IC50 (HT-29 cells),IC50 (NCM-460 cells),IC50 (HCT-116 cells),IC50 (HCT-15 cells)
CC1(C)C[C@H]2[C@H]1CC[C@]1(C)CCC[C@@]2(n2cc(C(=O)NCCN)nn2)C1 [NC-14],45.9 ± 11.1 µM,–,–,–
CC1(C)C[C@H]2[C@H]1CC[C@]1(C)CCC[C@@]2(n2cc(C(=O)N3CCNCC3)nn2)C1 [NC-16],4.02 ± 0.14 µM,26.1 ± 3.1 µM,17.9 ± 1.01 µM,11.7 ± 0.85 µM
"O=c1[nH]cc(F)c(=O)[nH]1 [5-FU, 5-fluorouracil, reference compound]",3.63 ± 0.611 µM,3.94 ± 1.41 µM,1.38 ± 0.21 µM,13.3 ± 2.01 µM
CC1(C)C[C@H]2[C@H]1CC[C@]1(C)CCC[C@@]2(n2cc(C(=O)NC3CCNCC3)nn2)C1 [NC-18],3.17 ± 0.24 µM,18.6 ± 4.58 µM,14.7 ± 1.79 µM,14.9 ± 0.98 µM
